The values that follow come from ChEMBL document CHEMBL1770105, “Discovery and evaluation of pyrazolo[1,5-a]pyrimidines as neuropeptide Y1 receptor antagonists” (Bioorg Med Chem Lett, 2011).

The target of series [1] is T1, Neuropeptide Y receptor type 1 (Homo sapiens, UniProt P25929).
T1 sequence (P25929 whole entry): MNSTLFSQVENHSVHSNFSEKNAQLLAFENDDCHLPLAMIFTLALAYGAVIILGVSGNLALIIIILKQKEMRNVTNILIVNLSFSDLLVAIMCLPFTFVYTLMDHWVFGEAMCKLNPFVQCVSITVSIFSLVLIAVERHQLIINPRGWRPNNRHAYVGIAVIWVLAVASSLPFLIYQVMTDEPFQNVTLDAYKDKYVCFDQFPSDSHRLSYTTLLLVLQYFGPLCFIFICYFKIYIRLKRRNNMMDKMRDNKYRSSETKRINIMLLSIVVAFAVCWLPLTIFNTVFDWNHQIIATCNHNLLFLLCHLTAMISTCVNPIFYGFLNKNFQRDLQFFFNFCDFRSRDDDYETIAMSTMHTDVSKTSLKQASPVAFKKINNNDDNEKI
The series can be described thus: Displacement of [125I]-PYY from human recombinant NPY Y1 receptor overexpressed in membrane of Sf9 cells. Summed up: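 Human Y1 receptor: 125I-PYY displacement on Sf9 membranes overexpressing recombinant hY1R. Ki values are single determinations run in triplicate.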
Background: In a radioligand displacement assay an active substance lowers the binding of a labelled ligand.

The nature of series [2]: Ratio of fraction unbound drug level in brain to plasma in Mdr1a/1b knockout mouse to FVB mouse at 5 mg.kg, sc after 0.5 hrs. The class given is ADME, organism-based. Summed up:
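Brain and plasma levels measured in Mdr1a/1b knockout and wild-type FVB mice 0.5 h after a 5 mg/kg sc dose. Brain/plasma ratios calculated from unbound fractions, measured by equilibrium dialysis of brain homogenate and plasma. Result expressed as knockout B/P over FVB B/P.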

Series [3] is described as follows: Selectivity ratio of NPY Y1 receptor over CRHR.
Series [4] concerns the target T2, Corticotropin-releasing factor receptor 1 (Homo sapiens, UniProt P34998).
T2 sequence (P34998 whole entry): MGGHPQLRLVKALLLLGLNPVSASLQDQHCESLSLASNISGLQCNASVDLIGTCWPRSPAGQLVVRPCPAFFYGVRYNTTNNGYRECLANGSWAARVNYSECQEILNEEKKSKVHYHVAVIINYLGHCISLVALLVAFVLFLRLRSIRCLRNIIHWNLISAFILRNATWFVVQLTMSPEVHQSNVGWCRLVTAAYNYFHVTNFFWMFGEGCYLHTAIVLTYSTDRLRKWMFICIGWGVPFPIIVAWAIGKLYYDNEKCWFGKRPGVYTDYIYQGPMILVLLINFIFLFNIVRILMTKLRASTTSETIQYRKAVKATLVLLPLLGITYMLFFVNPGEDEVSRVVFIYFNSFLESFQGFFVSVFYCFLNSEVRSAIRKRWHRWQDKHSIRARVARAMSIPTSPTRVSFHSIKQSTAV
The series can be described thus: Binding affinity to CRHR.

A value given as a limit tells only on which side of the number the result lay.

As a reminder, the Ki is the dissociation constant of the complex between target and ligand, obtained from inhibition or displacement. Consider `COc1cc(Cl)c(-c2c(C)nn3c(NCCNCCF)cc(C)nc23)c(Cl)c1`, for which, in series [1], the Ki is 22 nM. Also, the “Knockout-to-FVB ratio of unbound brain/plasma ratio” value in series [2] was 4.

As to `CCN(CCN)c1nc(C)nc2c1c1ccccc1n2-c1c(C)cc(C)cc1C`, in series [3], the Ratio is 29. For the same molecule, the Ki in series [4] was 4470 nM.

Consider `COc1cc(Cl)c(-c2c(C)nn3c(NCCNC4CCCCC4F)cc(C)nc23)c(Cl)c1` (mixture of isomers), for which the inhibition constant Ki in series [1] was 5 nM. Also, in series [2], the “Knockout-to-FVB ratio of unbound brain/plasma ratio” value turned out to be 8.

In the case of `Cc1cc(C)c(-c2c(C)nn3c(NCCN)cc(C)nc23)c(C)c1`, the inhibition constant (Ki) is 2300 nM in series [1] and above 10000 nM in series [4].

On to `Cc1cc(NCCNC2CCCC2)n2nc(C)c(-c3c(Cl)cccc3Cl)c2n1`, for which the Ki in series [1] turned out to be 38 nM.

On to `COc1ccc(CCNCCNc2cc(C)nc3c(-c4c(C)cc(C)cc4C)c(C)nn23)cc1`, for which the inhibition constant (Ki) in series [1] was 29 nM.

For the molecule `Cc1cc(C)c(-c2c(C)nn3c(NCCNC4CCCC4)cc(C)nc23)c(C)c1`, the Ki in series [1] amounted to 21 nM.
